# Measurements published in ChEMBL document CHEMBL1131454 (J Med Chem, 1998).
# Key:
# Progesterone receptor [1] = target: T1, Progesterone receptor (Homo sapiens, UniProt P06401); assay: Antagonistic activity was determined in Human progesterone receptor(hPR) of CV-1 cells in cotransfection assay.; format: functional, cell-based
# T1 sequence (P06401 whole entry): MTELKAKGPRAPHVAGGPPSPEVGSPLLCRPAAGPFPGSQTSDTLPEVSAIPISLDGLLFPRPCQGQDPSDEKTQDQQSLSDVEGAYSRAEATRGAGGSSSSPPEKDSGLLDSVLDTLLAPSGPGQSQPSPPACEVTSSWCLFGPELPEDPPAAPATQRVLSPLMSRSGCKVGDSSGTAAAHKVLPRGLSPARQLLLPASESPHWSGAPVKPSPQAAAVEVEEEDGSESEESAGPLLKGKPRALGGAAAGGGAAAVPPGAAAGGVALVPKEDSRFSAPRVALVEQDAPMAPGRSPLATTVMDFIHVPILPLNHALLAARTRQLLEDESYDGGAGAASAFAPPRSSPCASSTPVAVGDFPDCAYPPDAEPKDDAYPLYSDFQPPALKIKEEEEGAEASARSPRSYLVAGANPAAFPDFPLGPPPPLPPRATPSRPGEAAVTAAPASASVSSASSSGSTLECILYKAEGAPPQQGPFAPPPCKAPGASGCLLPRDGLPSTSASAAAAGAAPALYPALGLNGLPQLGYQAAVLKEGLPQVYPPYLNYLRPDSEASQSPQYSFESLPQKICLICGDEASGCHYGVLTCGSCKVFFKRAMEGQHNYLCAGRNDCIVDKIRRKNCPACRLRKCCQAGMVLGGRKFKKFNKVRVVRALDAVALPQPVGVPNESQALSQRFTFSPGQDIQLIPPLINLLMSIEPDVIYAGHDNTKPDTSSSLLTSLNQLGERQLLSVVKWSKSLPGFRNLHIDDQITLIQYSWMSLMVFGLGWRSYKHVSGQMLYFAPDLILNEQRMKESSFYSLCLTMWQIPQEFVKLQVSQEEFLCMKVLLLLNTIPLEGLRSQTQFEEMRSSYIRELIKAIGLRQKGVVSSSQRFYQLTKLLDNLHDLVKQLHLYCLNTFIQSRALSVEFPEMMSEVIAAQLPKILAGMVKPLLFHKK
# Progesterone receptor [2] = target: T1, Progesterone receptor; assay: Agonistic activity to the human progesterone receptor (hPR)assayed in CV-1 cells in cotransfection assay.; format: functional, cell-based
# Progesterone receptor [3] = target: T1, Progesterone receptor; assay: The binding affinity on Human progesterone receptor (hPR-A) using progesterone as radioligand.
# [4] = target: T2, Progesterone receptor (Homo sapiens) (UniProt P06401); assay: Agonist efficacy for human progesterone receptor (hPR) was compared to that of progesterone (100%); format: functional
# T2 sequence (whole entry): T1 sequence (P06401 whole entry)
# Procedure, shortened: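 Cotransfection assay in CV-1 cells transiently transfected by calcium phosphate coprecipitation with hPR plasmid, MTV-LUC reporter, pRS-β-Gal and filler DNA. Full dose–response curves from 10^-12 to 10^-5 M were run. […] Values are the mean of at least three experiments with triplicate determinations, or of two experiments, or a single experiment.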
# [5] = target: T2, Progesterone receptor (Homo sapiens); assay: Human progesterone receptor (hPR) antagonist efficacy was determined as a function (%) of maximal inhibition of progesterone at EC50 value.; format: functional
# Procedure, shortened: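 hPR antagonist-mode cotransfection in CV-1 cells transiently transfected by calcium phosphate coprecipitation with hPR plasmid, MTV-LUC reporter, pRS-β-Gal and filler DNA. […] Values come from one, two, or at least three experiments in triplicate.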
# [6] = target: T3, Mineralocorticoid receptor (Homo sapiens, UniProt P08235); assay: Antagonistic activity was determined in Human mineralocorticoid receptor(hMR) of CV-1 cells in cotransfection assay.; format: functional, cell-based
# T3 sequence (P08235 whole entry): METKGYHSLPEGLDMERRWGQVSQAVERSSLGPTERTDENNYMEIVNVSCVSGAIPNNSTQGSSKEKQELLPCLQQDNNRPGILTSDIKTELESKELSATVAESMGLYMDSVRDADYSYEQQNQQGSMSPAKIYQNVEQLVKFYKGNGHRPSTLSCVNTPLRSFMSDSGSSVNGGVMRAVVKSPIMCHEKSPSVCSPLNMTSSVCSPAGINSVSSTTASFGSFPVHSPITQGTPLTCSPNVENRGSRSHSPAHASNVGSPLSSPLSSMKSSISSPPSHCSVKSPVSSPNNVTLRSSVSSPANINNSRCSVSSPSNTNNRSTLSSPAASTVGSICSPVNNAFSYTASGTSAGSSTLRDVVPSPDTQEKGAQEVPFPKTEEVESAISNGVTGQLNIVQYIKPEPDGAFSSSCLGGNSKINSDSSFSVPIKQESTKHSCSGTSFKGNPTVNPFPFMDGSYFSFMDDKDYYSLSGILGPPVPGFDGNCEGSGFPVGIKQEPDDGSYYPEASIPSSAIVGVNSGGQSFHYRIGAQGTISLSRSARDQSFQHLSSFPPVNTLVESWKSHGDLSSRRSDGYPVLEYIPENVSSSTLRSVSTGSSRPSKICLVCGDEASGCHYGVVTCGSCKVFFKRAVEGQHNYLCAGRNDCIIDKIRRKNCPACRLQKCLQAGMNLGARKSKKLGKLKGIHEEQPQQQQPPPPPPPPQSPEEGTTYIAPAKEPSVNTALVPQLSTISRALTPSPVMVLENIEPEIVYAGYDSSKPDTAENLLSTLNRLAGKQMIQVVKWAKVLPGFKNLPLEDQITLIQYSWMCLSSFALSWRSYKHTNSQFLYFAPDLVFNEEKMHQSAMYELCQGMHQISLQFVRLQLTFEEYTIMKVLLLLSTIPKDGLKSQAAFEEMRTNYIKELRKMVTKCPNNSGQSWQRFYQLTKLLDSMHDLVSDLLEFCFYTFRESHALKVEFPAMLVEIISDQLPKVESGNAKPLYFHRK
# Androgen receptor [7] = target: T4, Androgen receptor (Homo sapiens, UniProt P10275)
# T4 sequence (P10275 whole entry): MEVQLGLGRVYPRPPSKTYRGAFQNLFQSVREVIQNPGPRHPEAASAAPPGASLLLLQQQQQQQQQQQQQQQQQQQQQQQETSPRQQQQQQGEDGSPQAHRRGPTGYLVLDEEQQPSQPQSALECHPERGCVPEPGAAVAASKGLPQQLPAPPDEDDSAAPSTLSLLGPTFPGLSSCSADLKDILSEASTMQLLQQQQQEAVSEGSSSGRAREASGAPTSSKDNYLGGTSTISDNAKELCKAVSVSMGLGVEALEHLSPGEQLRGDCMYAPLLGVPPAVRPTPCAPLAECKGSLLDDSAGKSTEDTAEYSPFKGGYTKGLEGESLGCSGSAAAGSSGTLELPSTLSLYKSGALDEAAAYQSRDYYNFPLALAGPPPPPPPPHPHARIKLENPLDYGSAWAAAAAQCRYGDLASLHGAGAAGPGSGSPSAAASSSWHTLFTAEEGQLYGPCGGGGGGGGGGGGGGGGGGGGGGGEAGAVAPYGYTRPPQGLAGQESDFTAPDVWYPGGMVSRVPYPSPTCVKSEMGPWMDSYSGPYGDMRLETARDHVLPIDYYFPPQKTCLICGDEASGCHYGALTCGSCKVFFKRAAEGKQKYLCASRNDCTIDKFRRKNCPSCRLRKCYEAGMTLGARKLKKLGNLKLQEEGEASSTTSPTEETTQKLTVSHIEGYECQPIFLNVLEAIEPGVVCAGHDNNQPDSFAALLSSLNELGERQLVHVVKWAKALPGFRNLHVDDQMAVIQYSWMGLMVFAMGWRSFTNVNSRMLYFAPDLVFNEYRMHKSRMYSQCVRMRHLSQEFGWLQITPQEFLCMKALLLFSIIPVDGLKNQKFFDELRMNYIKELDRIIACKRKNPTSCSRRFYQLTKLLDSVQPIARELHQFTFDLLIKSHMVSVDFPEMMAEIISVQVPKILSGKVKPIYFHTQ
# Glucocorticoid receptor [8] = target: T5, Glucocorticoid receptor (Homo sapiens, UniProt P04150)
# T5 sequence (P04150 whole entry): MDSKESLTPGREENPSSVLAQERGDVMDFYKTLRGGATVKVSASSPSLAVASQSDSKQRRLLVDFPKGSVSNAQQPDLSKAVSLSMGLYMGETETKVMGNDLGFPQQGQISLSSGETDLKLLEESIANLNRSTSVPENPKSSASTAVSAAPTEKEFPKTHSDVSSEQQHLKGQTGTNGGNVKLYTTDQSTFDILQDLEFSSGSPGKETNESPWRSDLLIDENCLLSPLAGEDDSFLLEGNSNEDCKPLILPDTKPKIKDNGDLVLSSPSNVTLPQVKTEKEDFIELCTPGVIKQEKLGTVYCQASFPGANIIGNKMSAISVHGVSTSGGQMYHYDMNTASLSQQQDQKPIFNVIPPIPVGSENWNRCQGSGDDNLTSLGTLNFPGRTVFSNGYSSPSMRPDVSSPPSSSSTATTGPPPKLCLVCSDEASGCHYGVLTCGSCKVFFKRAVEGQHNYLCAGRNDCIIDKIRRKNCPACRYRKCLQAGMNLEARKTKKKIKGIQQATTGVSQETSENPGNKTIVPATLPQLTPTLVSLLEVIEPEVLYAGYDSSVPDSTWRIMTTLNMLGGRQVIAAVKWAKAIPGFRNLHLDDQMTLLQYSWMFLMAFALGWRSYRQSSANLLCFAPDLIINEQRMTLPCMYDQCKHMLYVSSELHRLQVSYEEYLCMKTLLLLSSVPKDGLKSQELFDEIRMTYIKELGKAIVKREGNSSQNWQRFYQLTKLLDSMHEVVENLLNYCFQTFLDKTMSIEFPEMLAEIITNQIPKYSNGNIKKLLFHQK
# Glucocorticoid receptor [9] = target: T5, Glucocorticoid receptor; remark: listed apart in the source
# Androgen receptor [10] = target: T4, Androgen receptor; remark: listed apart in the source
# Glucocorticoid receptor [11] = target: T5, Glucocorticoid receptor; assay: Agonist activity against Human glucocorticoid receptor(hGR) expressed in CV-1 cells; format: functional, cell-based
IC50 (Progesterone receptor [1]) [nM],EC50 (Progesterone receptor [2]) [nM],Ki (Progesterone receptor [3]) [nM],Efficacy [4] [%],Efficacy [5] [%],IC50 [6] [nM],Ki (Androgen receptor [7]) [nM],Ki (Glucocorticoid receptor [8]) [nM],IC50 (Glucocorticoid receptor [9]) [nM],IC50 (Androgen receptor [10]) [nM],EC50 (Glucocorticoid receptor [11]) [nM],SMILES
105,> 10000,13.3,< 20,65,,,,,,,COc1ccc(C2Oc3ccccc3-c3ccc4c(c32)C(C)=CC(C)(C)N4)cc1 (stereo unspecified)
4600,25,6.8,60,56,,,,,,,CC1=CC(C)(C)Nc2ccc3c(c21)C(c1ccc(F)c(C(F)(F)F)c1)Oc1ccccc1-3 (stereo unspecified)
1210,27,2.4,49,65,,,,,,,CC1=CC(C)(C)Nc2ccc3c(c21)C(c1cc(F)cc(Br)c1)Oc1ccccc1-3 (stereo unspecified)
71,1700,13.8,21,86,,,,,,,CC1=CC(C)(C)Nc2ccc3c(c21)C(c1cccc(Br)n1)Oc1ccccc1-3 (stereo unspecified)
132,> 10000,8.8,< 20,68,,,,,,,CC(=O)c1ccc(C2Oc3ccccc3-c3ccc4c(c32)C(C)=CC(C)(C)N4)cc1 (stereo unspecified)
342,8,5.3,28,77,,,,,,,CC1=CC(C)(C)Nc2ccc3c(c21)C(c1ccc(F)cc1)Oc1ccccc1-3 (stereo unspecified)
290,156,3.6,,,354,1860,154,226,745,,CC1=CC(C)(C)Nc2ccc3c(c21)C(c1ccccc1)Oc1ccccc1-3 (stereo unspecified)
150,8,0.69,48,74,,,,,,,CC1=CC(C)(C)Nc2ccc3c(c21)C(c1cccc(F)c1)Oc1ccccc1-3 (stereo unspecified)
54,3900,3.9,24,86,,,,,,,CC1=CC(C)(C)Nc2ccc3c(c21)C(c1ccc(Br)nc1)Oc1ccccc1-3 (stereo unspecified)
,,,,,1200,,13.2,,,10,CC(=O)O[C@]1(C(C)=O)CC[C@H]2[C@@H]3C[C@H](C)C4=CC(=O)CC[C@]4(C)[C@H]3CC[C@@]21C [MEDROXYPROGESTERONE ACETATE]
150,33,10.8,35,49,,,,,,,CC1=CC(C)(C)Nc2ccc3c(c21)C(c1ccc(C(F)(F)F)cc1)Oc1ccccc1-3 (stereo unspecified)
